Legend:
[1] = tested on: Plasmodium falciparum; assay: Antimalarial activity against erythrocytic stages of chloroquine-sensitive Plasmodium falciparum 3D7 infected in human O-positive erythrocytes after 48 hrs by SYBR Green-I fluorescence-based method; type: functional, organism-based; details: 3D7, 48 h
[2] = Cytotoxicity against human HuH7 cells after 24 hrs by MTT assay; type: cell-based; details: Huh-7, 24 h
Summary of the method: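 Huh-7 cells in DMEM with 10% FBS and gentamicin, seeded at 10⁴ cells per well and left overnight. Compounds added for 24 h at 37 °C, 5% CO2, with 10% DMSO as positive control. MTT added for a further 3 h. Formazan dissolved in DMSO after centrifugation, read at 570 nm. IC50 from dose-response curves.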

[3] = Selectivity index, ratio for IC50 for human HuH7 cells to IC50 for erythrocytic stages of chloroquine-sensitive Plasmodium falciparum 3D7; type: functional, Huh-7

SMILES | IC50 [1] [µM] | IC50 [2] [µM] | Ratio IC50 [3]
COc1ccc(-c2ccc3ncc(C(=O)NCc4ccc(C(F)(F)F)cc4)c(=O)n3c2)cc1 | > 100 | – | –
O=C(NCCC(c1ccccc1)c1ccccc1)Nc1cnc2ccccn2c1=O | > 100 | – | –
O=C(Nc1ncccc1OCc1ccccc1)Nc1cnc2ccccn2c1=O | > 100 | – | –
CC(C)N(Cc1ccccc1)C(=O)Nc1cnc2ccccn2c1=O | 70 | – | –
Cc1ccn2c(=O)c(NC(=O)N(Cc3ccccc3)C(C)C)cnc2c1 | > 100 | – | –
O=C(NC1CC1)c1cccnc1N1CCN(C(=O)Nc2cnc3ccccn3c2=O)CC1 | > 100 | – | –
O=C(Nc1cnc2ccccn2c1=O)OCc1cccc(F)c1 | 33 | > 100 | >3
O=C(Nc1cnc2ccccn2c1=O)OCc1ccc2c(c1)OCO2 | > 100 | – | –
CCOC(=O)[C@H](Cc1ccccc1)NC(=O)Nc1cnc2ccccn2c1=O | > 100 | – | –
NC(=O)[C@H](Cc1ccccc1)NC(=O)Nc1cnc2ccccn2c1=O | > 100 | – | –
N#C[C@H](Cc1ccccc1)NC(=O)Nc1cnc2ccccn2c1=O | > 100 | – | –
COc1ccc(CNC(=O)c2cnc3ccccn3c2=O)cc1 | > 100 | – | –
O=C(NCc1cccc(F)c1)c1cnc2ccccn2c1=O | 43 | – | –
O=C(NCc1ccccc1C(F)(F)F)c1cnc2ccccn2c1=O | > 100 | – | –
O=C(NCc1cccc(C(F)(F)F)c1)c1cnc2ccccn2c1=O | 65 | > 200 | >3
O=C(NCc1ccc(C(F)(F)F)cc1)c1cnc2ccccn2c1=O | 37 | > 200 | >5.4
O=C(NCc1ccc(F)cc1F)c1cnc2ccccn2c1=O | 59 | > 200 | >3.3
O=C(NCCN1CCOCC1)c1cnc2ccccn2c1=O | > 100 | – | –
CCCCCOc1cccnc1NC(=O)c1cnc2ccccn2c1=O | > 100 | – | –
O=C(Nc1ncccc1OCc1ccccc1)c1cnc2ccccn2c1=O | 100 | – | –
Cc1noc(C)c1NC(=O)c1cnc2ccccn2c1=O | > 100 | – | –
COc1ccc(C(C)NC(=O)c2cnc3ccccn3c2=O)cc1 (configuration not stated) | > 100 | – | –
O=C(NC1CCN(Cc2ccccc2)CC1)c1cnc2ccccn2c1=O | > 100 | – | –
O=C(c1cnc2ccccn2c1=O)N(Cc1ccccc1F)C1CC1 | > 100 | – | –
Cc1ccn2c(=O)c(C(=O)NCc3ccc(C(F)(F)F)cc3)cnc2c1 | 70 | > 100 | >1.4
COc1ccc(-c2ccc3ncc(C(=O)NCc4cccc(F)c4)c(=O)n3c2)cc1 | > 100 | – | –
COc1ccc(-c2ccc3ncc(C(=O)NCC4CCCO4)c(=O)n3c2)cc1 (configuration not stated) | 100 | – | –

The next lines start with results.

IC50 [1] [µM] | SMILES | IC50 [2] [µM] | Ratio IC50 [3]
100 | O=C(NCc1ccccc1C(F)(F)F)Nc1cnc2ccccn2c1=O | – | –
> 100 | O=C(NCc1ccc(C(F)(F)F)cc1)Nc1cnc2ccccn2c1=O | – | –
> 100 | O=C(NCc1cccs1)Nc1cnc2ccc(Cl)cn2c1=O | – | –
> 100 | COCCNC(=O)Nc1cnc2ccc(Cl)cn2c1=O | – | –
> 100 | O=C(NCc1ccc(C(F)(F)F)cc1)Nc1cnc2ccc(Cl)cn2c1=O | – | –
> 100 | O=C(NCc1cccc(C(F)(F)F)c1)Nc1cnc2ccc(Cl)cn2c1=O | – | –
> 100 | O=C(NCc1ccccc1C(F)(F)F)Nc1cnc2ccc(Cl)cn2c1=O | – | –
> 100 | CC(C)N(Cc1ccccc1)C(=O)Nc1cnc2ccc(Cl)cn2c1=O | – | –
> 100 | CC(C)(C)OC(=O)N1CCN(C(=O)Nc2cnc3ccc(Cl)cn3c2=O)CC1 | – | –
> 100 | O=C(Nc1cnc2ccc(Cl)cn2c1=O)N1CCN(C(=O)c2ccco2)CC1 | – | –
> 100 | O=C(Nc1cnc2ccc(Cl)cn2c1=O)OCc1ccccn1 | – | –
> 100 | O=C(Nc1cnc2ccc(Cl)cn2c1=O)OCc1cccnc1 | – | –
> 100 | O=C(Nc1cnc2ccc(Cl)cn2c1=O)OCc1cccc(F)c1 | – | –
> 100 | CC(C)C[C@H](NC(=O)Nc1cnc2ccccn2c1=O)C(N)=O | – | –
> 100 | CC(C)C[C@@H](C#N)NC(=O)Nc1cnc2ccccn2c1=O | – | –

Reference: ChEMBL document CHEMBL3232972, “Synthesis and biological evaluation of some novel pyrido[1,2-a]pyrimidin-4-ones as antimalarial agents” (Eur J Med Chem, 2014)
